# Assay outcomes: PubChem, several laboratories
# STAT1 inh: inhibitors of IFN-gamma induced STAT1 signaling; NIH 3T3 STAT1-luciferase reporter, luminescence; inhibition, % at 5.5 µM; hit rate 0.35% among 200,000; AID 920;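 active means inhibition above a set limit, the mean inhibition across all tested compounds plus 3 SD, cut at about 34% in these data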;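 further: 0% = IFN-gamma with DMSO and 100% = IFN-gamma with 300 µM nifuroxazide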
# NF-kB neuron act: compounds increasing NF-kB expression in human neuronal cells. NF-kB reporter expression; hits give high values. fold change at 12.5 µM. hit rate 1.6% among 190,000. AID 1239; in the data active means fold change above about 3.3
# APP 5'UTR act: APP 5'UTR luciferase reporter activation | SH-SY5Y APP 5'UTR luciferase reporter, luminescence; zero percent = DMSO vehicle wells | activation, % at 2 µM | hit rate 1% among 190,000 | AID 1276;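 active means activation above a set limit, based on mean plus 3 SD of controls, cut at about 140% in these data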
# STAT3 act-1: STAT3 signaling activation; AID 871; activation (% of control), % at 5.6 µM; U3A cells, IL-6 STAT3-luciferase reporter, luminescence; 100% = signal with IL-6 EC80 alone; hit rate 0.91% among 190,000;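 active means activation above the screen-wide mean of compound activation plus 3 SD, cut at about 130% in these data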;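 further: 0% = background luminescence of wells with medium and substrate only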
#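 Assay system – human STAT1-deficient U3A cells with stable STAT3-luciferase reporter · Also added – IL-6 (33 ng/mL) · Schedule – compound 1 h, then IL-6 6 h at 37 °C · Technique – reporter luminescence signal · Evaluation – % activation versus median of IL-6-stimulated wells · Benchmarks – IL-6-only wells as 100% reference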
# STAT1 act-1: increases IFN-gamma driven STAT1 reporter signal | activation (% of control), % at 5.5 µM | NIH 3T3 STAT1-luciferase reporter, luminescence; 100% = IFN-gamma alone, no compound | hit rate 2.6% among 200,000 | AID 932;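 active means activation above the screen-wide mean activation plus 3 SD, cut at about 130% in these data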;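 further: raw ratio to IFN-gamma control signal so 100% means no change and 0% no light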
# STAT3 blocker: inhibitors of IL-6 induced STAT3 signaling | U3A cells, IL-6 STAT3-luciferase reporter, luminescence; host cell line lacks STAT1 | inhibition, % at 5.5 µM | AID 862 | hit rate 0.89% among 190,000;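 active means inhibition above the mean inhibition across all screened compounds plus 3 SD, cut at about 44% in these data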;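 further: 0% = DMSO only wells and 100% = 100 µM nifuroxazide control wells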
# STAT3 act-2: STAT3 activation, confirmation assay | U3A STAT3-luciferase reporter, IL-6 potentiation, luminescence; U3A cells lack STAT1; 100 means same as IL-6 alone | hit rate 64% among 1,200 | AID 1267 | shares compounds with STAT3 act-1 | potentiation (% of control), % at 5.7 µM;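 active means percent activation of the STAT3 luciferase reporter above a set limit taken from the earlier primary screen, cut at about 130% in these data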;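 further: 0% = background signal of medium plus substrate and 100% = median of IL-6 with DMSO wells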
# NFkB act STAT3ct: activates NF-kappaB, counter-screen to STAT3 activators | shares compounds with STAT3 act-1 | human cells, NF-kappaB reporter activation | activation (% of control), % at 5.7 µM | hit rate 11% among 1,200 | AID 1309; in the data active means activation above about 120%;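 further: reporter induced by TNF-alpha stimulation; 100% = median of stimulated DMSO wells and 0% = no signal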
# STAT1 act-2: STAT1 activation in STAT3 activator counter-screen; shares compounds with STAT3 act-1; NIH 3T3 STAT1-luciferase reporter, IFN-gamma, luminescence; activation (% of control), % at 5.7 µM; hit rate 13% among 1,200; AID 1318;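 active means activation above the solvent-only control well mean plus 3 SD, set per screening run, cut at about 120% in these data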;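 further: 100% = IFN-gamma with DMSO median signal so 100% means no change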
# Active calls of the source: *; i = inactive; x = no result shown. Sampled rows, rich in hits. Any-hit rate of the full collection: about 5.1%.
SMILES,STAT1 inh,NF-kB neuron act,APP 5'UTR act,STAT3 act-1,STAT1 act-1,STAT3 blocker,STAT3 act-2,NFkB act STAT3ct,STAT1 act-2
CCOC(=O)CN1C(=O)C(O)(c2c(C)[nH]c3ccccc23)c2ccccc21 (stereo not given),9,0.91,-8,167*,91,-75,126,107,94
CCCSc1nc(N)nc(-c2cccs2)c1C#N,-16,1.7,37,105,114,-5,x,x,x
CCOC(=O)c1ccc(NC(=O)CN2C(=O)C(CC)SC(CC)C2=O)cc1 (stereo not given),3,1.2,3,106,98,-4,x,x,x
Cc1nn(-c2ccc(Cl)c(Cl)c2)c(=O)c2ccccc12,-3,1.6,-15,146*,103,-42,138*,123*,134*
O=C(NN=C1c2ccccc2-c2ccccc21)c1ccccn1,-2,1.1,7,91,102,16,x,x,x
O=C(CC(Nc1cccc(Cl)c1Cl)C(=O)O)c1ccccc1 (stereo not given),-5,0.97,-14,140*,103,-47,149*,107,115
COc1cccc(-n2ccnc2SCC(=O)Nc2cc(C)on2)c1,7,0.85,20,100,92,7,x,x,x
CN(C)c1nc(OCCNC(=O)COc2ccc(Cl)cc2Cl)nc(N(C)C)n1,4,1.1,-3,146*,96,-49,127,98,91
Cc1ccc(CNC(=O)C2CC(c3ccccc3[N+](=O)[O-])=NO2)cc1 (stereo not given),-4,0.98,-4,156*,104,-52,174*,108,112
CC(=O)Nc1cccc(N=NN2CCCCC2)c1,-11,1.2,-15,101,110,3,x,x,x
N/C(=N\OC(=O)C(c1ccccc1)c1ccccc1)c1ccccn1,-2,1.6,15,105,105,-4,x,x,x
C(=N\N(c1ccccc1)c1ccccc1)/c1ccc2c(c1)OCO2,-6,1.1,-14,108,106,-5,x,x,x
O=C(Nc1cc(-c2nc3ccccc3s2)ccc1Cl)c1ccc2c(c1)OCO2,-5,1.7,28,138*,105,-36,137*,120,127*
Cc1nc2c(-c3ccc(Cl)cc3)cnn2c2c1CCC2,-3,1.3,37,142*,102,-51,151*,110,110
Cc1ncoc1C(=O)N1CCc2c([nH]c3ccccc23)C1c1ccccc1F (stereo not given),8,1.3,-8,130,91,-33,x,x,x
CC(C)CC1(C(=O)NCc2cc(F)cc(C(F)(F)F)c2)C=CCN1C(=O)c1ccccc1 (stereo not given),2,1.4,10,104,98,-8,x,x,x
Cc1ccc(C(=O)NCc2n[nH]c(=S)n2-c2ccccc2)cc1[N+](=O)[O-],-8,0.85,-10,95,106,8,x,x,x
COC(=O)CSc1nnc(CNC(=O)c2ccco2)n1-c1ccc(F)cc1,3,1.2,7,93,97,18,x,x,x
O=C1Nc2ccccc2OCc2c1cccc2[N+](=O)[O-],6,1.1,9,93,94,11,x,x,x
O=C1C(=C(c2ccccc2)c2ccccc2)Nc2ccccc21,10,1.2,6,147*,91,-47,139*,101,95
CC(=O)/C(=N\Nc1cccc(Cl)c1)Sc1nnc(-c2ccccc2)n1-c1ccccc1,7,1.3,-10,98,94,6,x,x,x
Cn1c(=O)c2c(nc(N3CCN(C(=O)c4ccco4)CC3)n2CCSc2ncccn2)n(C)c1=O,7,0.79,19,102,92,4,x,x,x
COc1ccc(CC(=O)Nc2cccc(-c3nnc(-c4ccccc4)o3)c2)cc1OC,5,0.61,13,70,96,40,x,x,x
COc1ccc(C2c3[nH]c4ccccc4c3CCN2C(=O)c2cc3ncccn3n2)c(F)c1 (stereo not given),-3,0.96,-1,146*,102,-46,149*,100,100
O=c1c2ccc([N+](=O)[O-])c3cccc(c32)c2nc3ccccc3n12,19,1,8,148*,83,-48,150*,69,88
SMILES,STAT1 inh,NF-kB neuron act,APP 5'UTR act,STAT3 act-1,STAT1 act-1,STAT3 blocker,STAT3 act-2,NFkB act STAT3ct,STAT1 act-2
COCc1cc(=O)n2c(-c3ccccc3OC)n[nH]c2n1,-6,0.87,-6,145*,107,-49,159*,106,101
Cn1c(/N=C/c2cc(Cl)ccc2O)nc2ccccc21,-4,1.4,-14,157*,104,-54,130,109,90
COc1cccc2sc(Nc3nnc(-c4ccc(F)cc4)o3)nc12,-4,0.99,10,159*,104,-60,148*,111,109
CCNC(=S)NNC(=O)c1cc(-c2cccc(C)c2)nc2ccccc12,13,1.6,22,79,88,27,x,x,x
COc1ccc(C2c3[nH]c4ccccc4c3CCN2C(=O)c2cn3ccccc3n2)c(F)c1 (stereo not given),-29,1.3,34,161*,125,-64,159*,111,105
COc1ccc(C2CC3(CC(C)(C)NC(SC)=N3)Oc3cc(O)cc(C)c32)cc1 (stereo not given),-25,1.1,1,537*,122,i,382*,114,127*
CCOc1ccc(NC(=O)C(C)Oc2ccccc2C(=O)Nc2ccc(C)c(Cl)c2)cc1 (stereo not given),-10,1.1,-13,149*,109,-61,137*,111,103
O=C1OCCC1Sc1nc2ccccc2s1 (stereo not given),-5,1.3,-8,104,106,-2,x,x,x
Cc1cccc(C2c3[nH]c4ccccc4c3CCN2C(=O)c2cc(C(C)C)nc(N)n2)n1 (stereo not given),2,0.89,13,130,98,-28,x,x,x
CN(C)S(=O)(=O)c1cccc(NC(=O)CN2C(=O)NC(CCc3ccccc3)C2=O)c1 (stereo not given),-6,1,66,101,105,0,x,x,x
O=C(NCCSc1c[nH]c2ccccc12)c1ccco1,-10,1.7,-1,140*,109,-42,121,110,133*
O=C(C1CCCN(S(=O)(=O)c2cccc3cccnc23)C1)N1CCc2ccccc21 (stereo not given),7,0.75,9,138*,94,-35,135*,101,99
O=C(O)/C=C/c1cnc2ccccc2n1,4,1.4,-3,108,96,-1,x,x,x
